Where two headings read alike, the source gives them in different places.
Experiments:
[1] = tested on: Staphylococcus aureus TISTR746; assay: Agar disc diffusion, S. aureus; type: cell-based; settings: S. aureus TISTR 746; extracts 500 mg/mL on disc; 37 °C, 24 h
Method in brief: (§1)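 Bacteria suspended in 0.85 % saline to McFarland 0.5 (1.5 × 10^8 CFU/mL) and swabbed onto Mueller–Hinton agar. Sterile paper discs loaded with 10 μL of 500 mg/mL extract. Chloramphenicol positive control, DMSO negative control. Plates incubated aerobically at 37 °C for 24 h. Inhibition zones measured in mm with calipers; three independent experiments, mean ± SEM.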

[2] = tested on: Escherichia coli TISTR1984; assay: Agar disc diffusion, E. coli; type: cell-based; settings: E. coli TISTR 1984; extracts 500 mg/mL on disc; 37 °C, 24 h
Method in brief: as §1

[3] = DPPH free radical scavenging assay; settings: at 1 mg/mL
Method in brief: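 Test compound mixed with 150 μM DPPH reagent, shaken immediately, then held 30 min in the dark at room temperature. Absorbance read at 520 nm. Trolox served as standard and positive control. Three independent experiments, mean ± SEM, one-way ANOVA vs diluent control.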

[4] = ABTS free radical scavenging assay; settings: at 0.5 mg/mL
Method in brief: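 Free-radical scavenging measured by mixing ABTS working solution with test compound, then incubating 10 min in the dark at room temperature. Absorbance read at 734 nm. Trolox served as standard and positive control. Three independent experiments, mean ± SEM, one-way ANOVA vs diluent control.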

[5] = tested on: HEK293T cells; assay: MTT cell viability, HEK293T; type: cell-based, human
Method in brief: (§2)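 Cells grown in DMEM/10 % FBS at 37 °C, 5 % CO2, seeded at 5 × 10^3 cells/well and left 24 h. Exposed to extracts (0–400 µg/mL) or cisplatin (0–400 µM) for 24, 48 or 72 h. MTT added for 2 h at 37 °C, formazan dissolved in DMSO, OD read at 570 nm. % viability and IC50 derived; three independent experiments, mean ± SEM.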

[6] = tested on: MCF10A cells; assay: MTT cell viability, MCF10A; type: cell-based, human
Method in brief: as §2

[7] = tested on: MCF-7 cells; assay: MTT cell viability, MCF-7; type: cell-based, human; settings: MCF-7, MTT
Method in brief: as §2

[8] = tested on: MDA-MB-231 cells; assay: MTT cell viability, MDA-MB-231; type: cell-based, human; settings: MDA-MB-231, MTT
Method in brief: as §2

[9] = tested on: MCF-7 cells; assay: Clonogenic cell survival assay, MCF-7; type: cell-based, human; settings: cisplatin 100 μM, 24 h, p < 0.05 vs control
Method in brief: (§3)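 Cells grown in DMEM/10 % FBS at 37 °C, 5 % CO2, seeded at 2 × 10^5 cells/well and left 24 h. Test compound or cisplatin added for 24 h. Cells trypsinised and reseeded at 1 × 10^3 cells/well without drug for 8–10 days. Fixed in cold methanol 45 min, stained with 0.5 % crystal violet 45 min. Colonies counted by light microscopy as % of untreated control; n = 3, one-way ANOVA.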

[10] = tested on: MDA-MB-231 cells; assay: Clonogenic cell survival assay, MDA-MB-231; type: cell-based, human; settings: cisplatin 100 μM, 24 h, p < 0.0001 vs control
Method in brief: as §3

[11] = tested on: RAW264.7 cells; assay: MTT cell viability, RAW264.7; type: cell-based, mouse; settings: RAW cells, 24 h, compared to untreated cells
Method in brief: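 RAW264.7 macrophages grown in DMEM/10 % FBS at 37 °C, 5 % CO2. Exposed 24 h to dexamethasone (0–100 μM) or LPS (0–100 ng/mL). Viability expressed relative to untreated cells.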

O=C(N[C@H](CO)[C@H](O)c1ccc([N+](=O)[O-])cc1)C(Cl)Cl [CHL, Chloramphenicol]
ZOI [1]: 29.75 ± 1.77 mm | ZOI [2]: 29.75 ± 0.35 mm

Cc1c(C)c2c(c(C)c1O)CCC(C)(C(=O)O)O2 (centres unmarked) [Trolox]
DPPH radical inhibition rate [3]: 98.02 ± 0.21% | ABTS radical inhibition rate [4]: 69.92 ± 3.08%

N.N.[Cl][Pt][Cl] [cisplatin]
IC50 ([5]; read-out: IC50 for 24 h, 24 h): 62.3 ± 3.1 µM | IC50 ([5]; read-out: IC50 for 48 h, 48 h): 11.6 ± 1.3 µM | IC50 ([5]; read-out: IC50 for 72 h, 72 h): 3.25 ± 0.88 µM | IC50 ([6]; read-out: IC50 for 24 h, 24 h): 74.3 ± 3.24 µM | IC50 ([6]; read-out: IC50 for 48 h, 48 h): 37.2 ± 2.72 µM | IC50 ([6]; read-out: IC50 for 72 h, 72 h): 26.2 ± 1.66 µM | IC50 ([7]; read-out: IC50 for 24 h, 24 h): 73.8 ± 3.24 µM | IC50 ([7]; read-out: IC50 for 48 h, 48 h): 41.5 ± 2.8 µM | IC50 ([7]; read-out: IC50 for 72 h, 72 h): 32.9 ± 2.63 µM | IC50 ([8]; read-out: IC50 for 24 h, 24 h): 46.7 ± 2.89 µM | IC50 ([8]; read-out: IC50 for 48 h, 48 h): 44.7 ± 2.86 µM | IC50 ([8]; read-out: IC50 for 72 h, 72 h): 33.3 ± 2.64 µM | colony formation [9]: significantly decreased | colony formation [10]: significantly decreased

C[C@@H]1C[C@H]2[C@@H]3CCC4=CC(=O)C=C[C@]4(C)[C@@]3(F)[C@@H](O)C[C@]2(C)[C@@]1(O)C(=O)CO [dexamethasone]
cell viability ([11]; dexamethasone at 0–12.50 μM): unchanged

lipopolysaccharide [LPS]
cell viability ([11]; LPS at 0–12.5 ng/mL): unchanged

Source: publication PMC11402745 (Heliyon, 2024)
